# MT stabilize HCS = microtubule stabilizers in HeLa cells, primary screen, imaging, high-content imaging; HeLa tubulin immunostaining HCS, 24 h; share of cells brighter than vehicle mean+2SD; % tubulin-high responders, % at 10 µM; AID 2205, 2009; actives 0.83% (n = 200,000);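 active means plate Z-score above 3 for both tubulin-high and condensed-nucleus cell shares, with cell loss under 80%, at 10 µM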;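 further: anti alpha tubulin signal scored within the nucleus-defined area of each cell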
# STAT3 activator = IL-6 driven STAT3 reporter potentiators, primary screen, U3A cells, luciferase, luminescence, MLSCN library. IL-6 STAT3-luciferase reporter; 100% = signal with IL-6 EC80 alone. activation (% of control), % at 5.6 µM. actives 0.91% (n = 190,000);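 active means activation above the screen-wide mean of compound activation plus 3 SD, cut at about 130% in these data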;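 further: 0% = background luminescence of wells with medium and substrate only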
#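 Assay system – human STAT1-deficient U3A cells with stable STAT3-luciferase reporter · Also added – IL-6 (33 ng/mL) · Schedule – compound 1 h, then IL-6 6 h at 37 °C · Technique – reporter luminescence signal · Evaluation – % activation versus median of IL-6-stimulated wells · Benchmarks – IL-6-only wells as 100% reference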
# bCat nuc transl = modulators of beta-catenin nuclear translocation, primary screen, imaging, HeLa cells, immunofluorescence, high-content | actives 0.3% (n = 190,000) | nuclear translocation activity, % at 5 µM;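 active means nuclear translocation activity above 50% at 5 µM, with a well cell count of 50 or more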;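 further: per-cell ratio of nuclear to cytoplasmic median beta-catenin stain intensity; plate controls were DMSO negative control for no effect and GSK-3 inhibitor IX positive control for full effect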
#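 Assay system: human HeLa cells, native beta-catenin; doses: 5 µM primary, 0.02–20 µM confirmation; incubation: compound treatment 24 h, 37°C, 5% CO2; technique: fluorescence imaging of beta-catenin antibody stain plus DAPI; measure: % activation, nuclear-to-cytoplasmic median beta-catenin signal ratio per cell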
# STAT3 inh-1 = IL-6 driven STAT3 reporter inhibitors, primary screen, U3A cells, luciferase, luminescence, MLSCN library | inhibition, % at 5.5 µM | AID 862, 2007 | IL-6 STAT3-luciferase reporter; host cell line lacks STAT1 | actives 0.89% (n = 190,000);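 active means inhibition above the mean inhibition across all screened compounds plus 3 SD, cut at about 44% in these data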;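 further: 0% = DMSO only wells and 100% = 100 µM nifuroxazide control wells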
# STAT1 blocker = STAT1 signaling inhibitors, primary screen, cell-based, HTS, luciferase reporter | NIH 3T3 STAT1-luciferase reporter, IFN-gamma, luminescence | actives 0.35% (n = 200,000) | inhibition, % at 5.5 µM | AID 920, 2007;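 active means inhibition above a set limit, the mean inhibition across all tested compounds plus 3 SD, cut at about 34% in these data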;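 further: 0% = IFN-gamma with DMSO and 100% = IFN-gamma with 300 µM nifuroxazide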
# STAT3 inh-2 = STAT3 reporter inhibitors, retest of hits, confirmation, U3A cells, luciferase, luminescence. actives 45% (n = 1,200). AID 1265, 2008. inhibition, % at 5.7 µM. IL-6 STAT3 luciferase reporter; cell line lacks STAT1. shares compounds with STAT3 inh-1;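 active means inhibition above the hit cutoff computed for the primary STAT3 screen, cut at about 44% in these data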;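 further: 0% = IL-6 plus DMSO and 100% = IL-6 plus nifuroxazide control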
# NFkB inh 2 = NF-kB reporter inhibitors in human cells, confirmation, counter-screen for STAT3 inhibitor project, cell-based, HEK293T, luciferase, TNF-alpha stimulus; shares compounds with STAT3 inh-1; TNF-alpha induced; inhibition, % at 5.7 µM; actives 36% (n = 1,200);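 active means inhibition above the mean of solvent-only control wells plus 3 SD, cutoff set per campaign, cut at about 13% in these data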;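 further: 0% = TNF-alpha with DMSO and 100% = TNF-alpha with MG high control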
# STAT1 inh STAT3c = STAT1 reporter inhibitors, IFN-gamma induced, confirmation, counter-screen for STAT3 inhibitor project, cell-based, NIH 3T3, luciferase luminescence; NIH 3T3 STAT1-luciferase reporter; inhibition, % at 5.7 µM; shares compounds with STAT3 inh-1; actives 27% (n = 1,200);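 active means inhibition above the mean plus 3 SD of solvent-only control wells, limit set per screening run, cut at about 16% in these data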;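 further: 0% = DMSO with IFN-gamma and 100% = nifuroxazide control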
# The depositor's hits bear a star; x = no result shown. Rows were chosen to be rich in hits. Some 2.4% of all compounds tested hit in one or more screens of this group.
SMILES,MT stabilize HCS,STAT3 activator,bCat nuc transl,STAT3 inh-1,STAT1 blocker,STAT3 inh-2,NFkB inh 2,STAT1 inh STAT3c
O=C(O)c1ccc2nc(-c3ccccc3)sc2c1,2.2,35.9,-0.2,79.2*,36.3*,46.3*,18.4*,-30.4
CCc1ccc(NC(=O)c2ccc(C3SCC(=O)N3CCc3ccccc3)cc2)cc1 (stereo unspecified),4.6,65.5,-5.7,45.8*,-2.6,47.9*,14.9*,-1.5
CCOC(=O)c1[nH]c(C)c(C(=O)NCc2ccc(C)cc2)c1C,2.1,107.1,x,0.4,3.3,x,x,x
Cc1ccc(-c2cnc3c(Cl)c(C)nn3c2)cc1,16.9,33.1,40.8,82.4*,10.8,41.1,21.6*,-44.1
COc1ccc(Nc2nc(C(F)(F)F)nc(C)c2C#N)cc1,4.8,101.2,1.0,-2.9,3.6,x,x,x
c1ccc(C2=NNC(=NC3CC3)SC2)cc1,2.5,41.8,-3.5,74.3*,26.9,37.7,11.9,-16.9
CCCCCC(=O)N/N=C(\C)c1ccc(N2CCCCC2)cc1,2.3,84.3,-3.4,22.0,-10.3,x,x,x
O=C(O)CCC(=O)NCc1c(Cl)cccc1Sc1ccc(Cl)cc1,x,x,-0.3,x,x,x,x,x
CCCn1c2ccccc2c2nnc(SCC(=O)OC)nc21,5.3,102.2,0.9,0.2,-0.3,x,x,x
CC(=O)c1c(C)[nH]c(C(=O)COc2cc(C)ccc2C(C)C)c1C,3.7,44.7,x,68.1*,27.4,72.7*,21.3*,22.0*
COc1cc2c(cc1OC)C1=NC(=O)CN1C(SCc1ccccc1C)=N2,3.7,64.1,x,47.1*,12.0,43.0,19.5*,8.8
Cc1cc(NC(=S)NC(=O)/C=C/c2ccc(S(=O)(=O)N3CCOCC3)cc2)ccc1Br,8.8,102.2,-3.3,2.3,0.0,x,x,x
O=C(NCc1ccco1)C(=O)NCC1OCCN1C(=O)c1ccc(Cl)cc1 (stereo unspecified),x,x,0.4,x,x,x,x,x
CN(C)S(=O)(=O)c1ccc(C(=O)Nc2nc(-c3cccs3)cs2)cc1,6.6,61.5,x,52.9*,11.6,44.3*,7.3,6.1
CN1CCN(c2ccc([N+](=O)[O-])cc2C(=O)c2ccccc2)CC1,16.4,104.5,4.9,-8.1,3.6,x,x,x
CC1=CC(=O)C(C(C)C)=CC1=NC(=O)c1ccc(C)cc1,2.7,103.8,-1.5,-2.8,3.1,x,x,x
N/C(=N\OC(=O)c1ccc(Cl)c(Cl)c1)c1ccccn1,4.5,102.5,-0.9,1.8,-35.0,x,x,x
COc1ccc(CC2(CO)CCN(Cc3nc(C(C)C)cs3)CC2)cc1,3.1,96.0,0.3,9.9,10.3,x,x,x
O=C(Nc1ccc(Cl)c(S(=O)(=O)N2CCOCC2)c1)c1ccc(OCC2CCCO2)cc1 (stereo unspecified),2.4,57.9,-2.9,54.3*,26.1,61.0*,21.6*,8.9
CN(C(=O)CSc1nnc(-c2cccnc2)n1-c1ccccc1F)C1CCS(=O)(=O)C1 (stereo unspecified),2.3,104.1,-1.0,-2.7,-3.4,x,x,x
N#Cc1ccccc1COc1ccc(/C=C/C(=O)O)cc1,9.0,63.6,0.3,47.5*,17.6,37.0,16.0*,11.0
Cc1ccc(-c2nc3n(n2)Cc2ccccc2-3)cc1,2.8,62.8,-1.0,48.7*,24.1,-1.4,18.1*,-37.5
O=C(O)[C@@H]1CCCC[C@@H]1C(=O)N1CCc2ccccc2C1CN1C(=O)c2ccccc2C1=O (stereo partly specified),2.2,54.4,-1.2,58.6*,23.9,52.8*,19.3*,22.5*
COc1ccc2[nH]c3c(c2c1)CCn1c-3nc2ccccc2c1=O,3.0,60.7,1.4,51.3*,-54.7,14.4,-32.3,-178.5
O=S(=O)(c1cccs1)N1CCN(CC(O)COc2cc(Cl)ccc2Cl)CC1 (stereo unspecified),2.5,56.6,-1.2,53.5*,20.9,35.4,15.0*,17.2*
SMILES,MT stabilize HCS,STAT3 activator,bCat nuc transl,STAT3 inh-1,STAT1 blocker,STAT3 inh-2,NFkB inh 2,STAT1 inh STAT3c
Cc1ccc(N(C(=O)CCl)C(C(=O)NC2CCCCC2)c2cccnc2)cc1C (stereo unspecified),10.6,40.6,7.6,70.3*,30.1,101.5*,40.0*,40.0*
O=C(/C=C/c1ccc([N+](=O)[O-])cc1)Nc1ncc([N+](=O)[O-])s1,4.6,60.9,1.1,49.5*,-50.9,-28.1,-48.4,-184.7
NC(=O)c1cc2cc(Cl)ccc2oc1=Nc1cccc(C(F)(F)F)c1,2.3,98.4,-1.4,1.8,0.6,x,x,x
NC(=O)c1c(-c2ccc(Cl)cc2Cl)csc1NC(=O)Cc1ccccc1,1.4,62.4,-3.1,44.4*,11.8,72.1*,23.2*,15.6
Cc1csc(NC(=O)c2cc3c(s2)CCC3)n1,3.2,45.6,-0.4,69.9*,-19.5,38.3,-26.9,-106.7
O=C(N/N=C/c1ccc2cccnc2c1)c1ccco1,1.5,57.7,-0.5,54.6*,0.1,19.9,-18.4,-63.2
CC(=O)c1ccc(N=Nc2ccc(C)cc2)cc1,2.7,33.5,-1.0,81.8*,30.8,44.4*,-10.1,-96.1
Oc1ccccc1-c1cc(-c2ccc3c(c2)OCCO3)n[nH]1,5.8,57.2,-2.3,54.8*,-13.8,21.1,-44.2,-29.2
COCc1cc(Sc2ccc(Br)cc2)nc(-c2ccccc2)n1,1.7,104.0,0.7,-4.7,6.7,x,x,x
COc1ccc(NC(=O)CSc2ccccn2)cc1OC,2.9,103.9,2.7,-0.2,4.5,x,x,x
C=COC(=O)CSc1nc(-c2cccs2)ccc1C#N,8.6,90.4,-0.8,17.1,-39.8,x,x,x
CC(=O)Oc1c(/C=C(\C#N)C(N)=O)[nH]c2ccccc12,4.8,105.4,x,-5.2,5.9,x,x,x
O=C(O)CC1SC(N/N=C/c2ccc(Br)cc2)NC1=O (stereo unspecified),2.4,100.1,-0.8,6.7,-1.9,x,x,x
COc1ccc(-c2ccc3ccccc3n2)cc1,1.8,54.9,-0.3,55.0*,23.2,17.8,-22.8,-107.3
COC(=O)c1c(C)[nH]c(C(=O)NCc2ccco2)c1C,2.8,90.8,0.4,13.5,-4.7,x,x,x
Cc1cc(C)nc(SCC(=O)N/N=C/c2cccc([N+](=O)[O-])c2)n1,4.1,98.4,-0.8,0.4,-7.8,x,x,x
